Measurements as given in ChEMBL document CHEMBL1629548, “In vitro activities of tigecycline against clinical isolates of Aeromonas, Vibrio, and Salmonella species in Taiwan” (2008).

Assays:
Type in all cases: functional
[1] = system: Aeromonas sobria; experiment: Antimicrobial activity against Aeromonas sobria assessed as susceptibility level by disk diffusion method
Summary of the method: (§1)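 Cefotaxime and ciprofloxacin susceptibility taken from routine clinical laboratory reports; disk diffusion per CLSI guidelines.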

[2] = system: Aeromonas hydrophila; experiment: Antimicrobial activity against Aeromonas hydrophila assessed as susceptibility level by disk diffusion method; summary of the method: as §1
[3] = system: Aeromonas caviae; experiment: Antimicrobial activity against Aeromonas caviae assessed as susceptibility level by disk diffusion method; summary of the method: as §1
[4] = system: Salmonella enterica; experiment: Antimicrobial activity against Salmonella serotype Choleraesuis assessed as susceptibility level by disk diffusion method
Summary of the method: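 Cefotaxime and ciprofloxacin susceptibility was taken from routine laboratory reports. These were generated by disk diffusion according to CLSI guidelines.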

[5] = system: Salmonella; experiment: Antimicrobial activity against Salmonella serogroup O9 assessed as susceptibility level by disk diffusion method; summary of the method: as §1
[6] = system: Salmonella; experiment: Antimicrobial activity against Salmonella serogroup O8 assessed as susceptibility level by disk diffusion method; summary of the method: as §1
[7] = system: Salmonella; experiment: Antimicrobial activity against Salmonella serogroup O7 assessed as susceptibility level by disk diffusion method; summary of the method: as §1

Structure (SMILES)	Activity [1]	Activity [2]	Activity [3]	Activity [4]	Activity [5]	Activity [6]	Activity [7]
CO/N=C(\C(=O)N[C@@H]1C(=O)N2C(C(=O)O)=C(COC(C)=O)CS[C@H]12)c1csc(N)n1 [CEFOTAXIME]	95%	79%	73%				
O=C(O)c1cn(C2CC2)c2cc(N3CCNCC3)c(F)cc2c1=O [CIPROFLOXACIN]	93%	90%	86%	22%	96%	57%	77%
